Reference: ChEMBL document CHEMBL3232774, “Symmetric bis-chalcones as a new type of breast cancer resistance protein inhibitors with a mechanism different from that of chromones” (J Med Chem, 2014)

Legend:
[1] = target: T1, ABCG2 (Homo sapiens, UniProt Q9UNQ0); test: Inhibition of ABCG2 (unknown origin) transfected in HEK293 cells assessed as inhibition of mitoxantrone efflux at 5 uM after 30 mins by flow cytometry relative to control; assay type: cell-based; conditions: HEK293 cells transfected with ABCG2, probe mitoxantrone
T1 sequence (Q9UNQ0 whole entry): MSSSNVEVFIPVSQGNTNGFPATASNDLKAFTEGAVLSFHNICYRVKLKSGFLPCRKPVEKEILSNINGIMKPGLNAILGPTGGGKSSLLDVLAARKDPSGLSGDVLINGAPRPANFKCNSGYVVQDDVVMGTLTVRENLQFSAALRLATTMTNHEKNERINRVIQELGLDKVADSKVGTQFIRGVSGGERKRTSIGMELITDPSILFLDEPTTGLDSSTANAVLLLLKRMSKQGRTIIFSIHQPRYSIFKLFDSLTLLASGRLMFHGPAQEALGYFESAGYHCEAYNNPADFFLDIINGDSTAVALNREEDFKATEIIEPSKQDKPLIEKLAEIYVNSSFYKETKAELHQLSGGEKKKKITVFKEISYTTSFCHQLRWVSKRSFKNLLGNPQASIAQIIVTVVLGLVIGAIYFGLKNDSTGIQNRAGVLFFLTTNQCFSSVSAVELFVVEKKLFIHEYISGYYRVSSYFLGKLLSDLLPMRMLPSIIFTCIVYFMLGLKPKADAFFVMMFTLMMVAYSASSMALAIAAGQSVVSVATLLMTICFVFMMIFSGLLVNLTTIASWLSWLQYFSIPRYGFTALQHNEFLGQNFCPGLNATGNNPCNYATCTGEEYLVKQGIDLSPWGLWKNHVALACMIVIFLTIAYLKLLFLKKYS
Outline: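 HEK293-ABCG2 cells (1.5 × 10⁵/well, grown 48 h) exposed to 5 μM mitoxantrone for 30 min at 37 °C with compound (increasing concentrations up to 10 μM); washed, trypsinized, FL4 flow cytometry, ≥10 000 events.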

[2] = tested on: ATP-binding cassette sub-family G member 2 (Homo sapiens); test: Inhibition of ABCG2-mediated mitoxantrone efflux in mitoxantrone-selected human PANC1 cells overexpressing ABCG2; conditions: PANC-1
[3] = target: T2, Broad substrate specificity ATP-binding cassette transporter ABCG2 (Homo sapiens, UniProt Q9UNQ0); test: Inhibition of ABCG2 (unknown origin) transfected in HEK293 cells assessed as inhibition of mitoxantrone efflux after 30 mins by flow cytometry relative to control; assay type: cell-based
T2 sequence (Q9UNQ0 whole entry): T1 sequence (Q9UNQ0 whole entry)

[4] = target: Multidrug resistance-associated protein 1 (Homo sapiens, UniProt P33527); test: Inhibition of ABCC1 (unknown origin) transfected in HEK293 cells assessed as inhibition of calcein-AM efflux up to 10 uM after 30 mins by flow cytometry relative to control; assay type: cell-based; conditions: hek293, 0.5 h
Chain of Multidrug resistance-associated protein 1 (P33527 whole entry): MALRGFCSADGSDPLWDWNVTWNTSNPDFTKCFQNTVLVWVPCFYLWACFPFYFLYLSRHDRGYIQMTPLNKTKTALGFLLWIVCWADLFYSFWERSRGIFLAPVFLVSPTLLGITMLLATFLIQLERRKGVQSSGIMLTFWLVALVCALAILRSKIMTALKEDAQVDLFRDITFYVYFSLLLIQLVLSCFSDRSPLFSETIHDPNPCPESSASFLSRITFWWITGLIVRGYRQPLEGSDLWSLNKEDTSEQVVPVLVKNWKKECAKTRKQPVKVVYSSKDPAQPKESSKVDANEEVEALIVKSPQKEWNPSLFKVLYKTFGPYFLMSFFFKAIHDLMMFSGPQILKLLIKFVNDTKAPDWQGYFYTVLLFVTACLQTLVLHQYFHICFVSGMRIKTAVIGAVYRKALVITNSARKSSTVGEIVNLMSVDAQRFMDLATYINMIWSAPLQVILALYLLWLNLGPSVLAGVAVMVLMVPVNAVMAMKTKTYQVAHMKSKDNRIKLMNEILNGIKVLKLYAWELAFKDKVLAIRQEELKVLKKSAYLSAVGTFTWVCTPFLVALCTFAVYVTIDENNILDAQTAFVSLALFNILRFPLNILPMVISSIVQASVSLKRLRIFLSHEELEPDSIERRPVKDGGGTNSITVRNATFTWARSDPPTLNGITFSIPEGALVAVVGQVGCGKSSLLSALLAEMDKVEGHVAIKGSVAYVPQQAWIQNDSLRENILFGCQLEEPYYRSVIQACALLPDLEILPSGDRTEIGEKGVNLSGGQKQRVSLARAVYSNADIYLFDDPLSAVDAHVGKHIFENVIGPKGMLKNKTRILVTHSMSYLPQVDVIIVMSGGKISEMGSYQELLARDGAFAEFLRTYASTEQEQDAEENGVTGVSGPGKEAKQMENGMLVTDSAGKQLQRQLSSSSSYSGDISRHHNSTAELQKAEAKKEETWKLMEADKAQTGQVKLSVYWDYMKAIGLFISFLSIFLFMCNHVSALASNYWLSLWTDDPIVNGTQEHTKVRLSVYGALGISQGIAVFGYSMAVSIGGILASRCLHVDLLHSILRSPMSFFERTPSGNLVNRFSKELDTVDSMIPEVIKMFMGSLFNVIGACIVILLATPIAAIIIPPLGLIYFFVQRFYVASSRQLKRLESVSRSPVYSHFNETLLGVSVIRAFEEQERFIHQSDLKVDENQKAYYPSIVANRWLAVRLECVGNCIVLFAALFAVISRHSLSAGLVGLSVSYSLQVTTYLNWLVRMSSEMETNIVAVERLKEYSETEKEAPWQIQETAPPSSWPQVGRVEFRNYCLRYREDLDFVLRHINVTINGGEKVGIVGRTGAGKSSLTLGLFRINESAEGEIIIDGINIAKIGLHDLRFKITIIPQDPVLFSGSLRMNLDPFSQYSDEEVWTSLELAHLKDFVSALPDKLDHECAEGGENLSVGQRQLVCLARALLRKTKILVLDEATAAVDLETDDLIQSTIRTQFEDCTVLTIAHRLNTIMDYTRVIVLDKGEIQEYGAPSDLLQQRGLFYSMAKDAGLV
Outline: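 HEK293-ABCC1 cells (2 × 10⁵/well, kept in 200 μg/mL hygromycin B) were exposed to 0.2 μM calcein-AM for 30 min at 37 °C with bis-chalcone at 1 or 10 μM. Calcein was read by FL1 flow cytometry, ≥10 000 events. Inhibition was expressed relative to HEK293/pcDNA5 cells, whose maximal accumulation equals complete inhibition.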

[5] = target: T2, Broad substrate specificity ATP-binding cassette transporter ABCG2; test: Inhibition of ABCG2 (unknown origin)-mediated mitoxantrone efflux transfected in HEK293 cells assessed as potentiation of mitoxantrone-induced cytotoxicity at 0.5 uM after 72 hrs by MTT assay; assay type: cell-based; conditions: hek293, 72 h
Outline: (§1)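 HEK293-ABCG2 and vector-control HEK293-pcDNA3.1 cells were seeded at 1 × 10⁴/well and grown 24 h, then exposed 72 h to mitoxantrone (0–25 nM). ABCG2 cells were also given bis-chalcone at 0.1 or 0.5 μM. MTT was added for 4 h, formazan dissolved in DMSO/ethanol (1:1) and read at 570 nm. IC50 = mitoxantrone concentration giving 50% survival.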

[6] = target: T2, Broad substrate specificity ATP-binding cassette transporter ABCG2; test: (§2) Inhibition of human ABCG2 ATPase activity transfected in Sf9 insect cells using quercetin as substrate after 30 mins by colorimetry relative to control
Outline: (§3)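 Vanadate-sensitive ATPase of cholesterol-loaded human ABCG2 Sf9 membranes (0.5 mg/mL; 10 μg/sample), 50 mM Tris-HCl/50 mM NaCl pH 8.0, with 2 μM quercetin. ATP-Mg 3.9 mM, 30 min, 37 °C. Phosphate measured colorimetrically at 880 nm. Coupled activity = total minus basal, taken as 100%. IC50 is the concentration giving 50% inhibition.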

[7] = target: T3, ABCG2 ATPase (Homo sapiens, UniProt Q9UNQ0); test: as §2; conditions: human, Sf9 insect cells transfected with human ABCG2, probe quercetin; read-out: Imax; outline: as §3
T3 sequence (Q9UNQ0 whole entry): T1 sequence (Q9UNQ0 whole entry)

[8] = target: T2, Broad substrate specificity ATP-binding cassette transporter ABCG2; test: Inhibition of human ABCG2 transfected in Sf9 insect cells assessed as inhibition of basal ATPase activity in absence of substrate drug after 30 mins by colorimetry; conditions: sf9, 0.5 h
Outline: (§4)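 Cholesterol-loaded membranes from Sf9 cells overexpressing human ABCG2 (0.5 mg/mL; 10 μg/sample) in 50 mM Tris-HCl, 50 mM NaCl, pH 8.0, with or without 0.33 mM orthovanadate, no transport substrate; started with 3.9 mM ATP-Mg, 30 min at 37 °C; stopped with SDS; phosphate released read with molybdate/ascorbic acid at 880 nm; vanadate-sensitive basal activity taken as 100%.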

[9] = target: ATP-dependent translocase ABCB1 (Homo sapiens, UniProt P08183); test: Inhibition of ABCB1 (unknown origin) transfected in mouse NIH/3T3 cells assessed as inhibition of mitoxantrone efflux up to 10 uM after 30 mins by flow cytometry relative to control; assay type: cell-based; conditions: nih/3t3, 0.5 h
Chain of ATP-dependent translocase ABCB1 (P08183 whole entry): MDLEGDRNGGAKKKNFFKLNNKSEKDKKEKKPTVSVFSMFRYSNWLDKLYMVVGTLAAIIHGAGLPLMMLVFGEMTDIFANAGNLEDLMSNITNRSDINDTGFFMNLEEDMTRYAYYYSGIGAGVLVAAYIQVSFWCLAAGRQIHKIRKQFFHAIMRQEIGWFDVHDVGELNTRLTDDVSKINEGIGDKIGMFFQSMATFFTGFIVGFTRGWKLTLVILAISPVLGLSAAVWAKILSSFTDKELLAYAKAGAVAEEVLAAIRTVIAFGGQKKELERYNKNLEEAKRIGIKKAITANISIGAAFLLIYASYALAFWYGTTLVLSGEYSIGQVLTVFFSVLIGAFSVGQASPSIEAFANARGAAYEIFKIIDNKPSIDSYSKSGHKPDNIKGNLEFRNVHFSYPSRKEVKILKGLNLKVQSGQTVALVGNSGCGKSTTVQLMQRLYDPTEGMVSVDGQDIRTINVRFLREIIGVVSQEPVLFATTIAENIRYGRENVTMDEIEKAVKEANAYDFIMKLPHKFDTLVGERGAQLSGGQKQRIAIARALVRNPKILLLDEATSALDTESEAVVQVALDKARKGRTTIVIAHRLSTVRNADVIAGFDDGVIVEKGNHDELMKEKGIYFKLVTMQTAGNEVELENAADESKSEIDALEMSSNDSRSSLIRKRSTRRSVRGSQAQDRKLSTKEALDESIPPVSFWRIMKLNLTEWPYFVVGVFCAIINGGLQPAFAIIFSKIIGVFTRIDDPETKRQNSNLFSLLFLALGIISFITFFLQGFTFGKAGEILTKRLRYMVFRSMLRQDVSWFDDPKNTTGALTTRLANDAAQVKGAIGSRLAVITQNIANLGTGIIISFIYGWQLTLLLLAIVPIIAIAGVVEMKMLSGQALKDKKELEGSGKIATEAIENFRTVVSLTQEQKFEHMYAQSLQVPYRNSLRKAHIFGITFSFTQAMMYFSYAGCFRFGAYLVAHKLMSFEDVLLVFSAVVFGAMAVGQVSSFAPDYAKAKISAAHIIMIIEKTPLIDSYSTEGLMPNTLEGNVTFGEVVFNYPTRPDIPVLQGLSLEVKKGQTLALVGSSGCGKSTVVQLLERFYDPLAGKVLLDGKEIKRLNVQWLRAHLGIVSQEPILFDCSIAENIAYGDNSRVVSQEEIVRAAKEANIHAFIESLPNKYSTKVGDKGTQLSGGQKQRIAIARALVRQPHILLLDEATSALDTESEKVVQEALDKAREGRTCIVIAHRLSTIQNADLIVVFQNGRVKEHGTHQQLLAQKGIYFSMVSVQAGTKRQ
Outline: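 NIH-3T3-ABCB1 cells (1.5 × 10⁵/well, 48 h, kept in 60 ng/mL colchicine) were given 5 μM mitoxantrone for 30 min at 37 °C with bis-chalcone at 1 or 10 μM. Fluorescence was read by FL4 flow cytometry, ≥10 000 events. Inhibition was expressed relative to parental NIH-3T3 cells, whose maximal accumulation was taken as complete inhibition.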

[10] = target: T3, ABCG2 ATPase; test: Activation of human ABCG2 transfected in Sf9 insect cells assessed as stimulation of basal ATPase activity in absence of substrate drug after 30 mins by colorimetry; conditions: Sf9 insect cells transfected with human ABCG2, read-out: FC; outline: as §4
[11] = tested on: HEK293; test: Cytotoxicity against HEK293 cells overexpressing ABCG2 at 0.5 uM after 72 hrs by MTT assay; assay type: ADME, cell-based; conditions: human, hek293, 72 h; outline: as §1
[12] = target: T2, Broad substrate specificity ATP-binding cassette transporter ABCG2; test: Inhibition of ABCG2 (unknown origin) transfected in HEK293 cells assessed as inhibition of mitoxantrone efflux at 5 uM after 30 mins in presence of 0.1 uM (2E,2'E)-1,1'-(1,4-Phenylene)bis(3-(2,6-dimethoxyphenyl)-prop-2-en-1-one) by flow cytometry; assay type: cell-based
[13] = tested on: HEK293; test: Cytotoxicity against HEK293 cells after 72 hrs by MTT assay; assay type: cell-based; conditions: Homo sapiens, HEK293, 72 h; outline: as §1
[14] = tested on: HEK293; test: Cytotoxicity against HEK293 cells overexpressing ABCG2 after 72 hrs by MTT assay; assay type: ADME, cell-based; conditions: Homo sapiens, HEK293, 72 h; outline: as §1

SMILES | inhibition at 0.5 h, 5 µM [1] [%] | EC50 [3] [nM] | further results
O=C(O)c1ccc(/C=C/C(=O)c2ccc(C(=O)/C=C/c3ccc(C(=O)O)cc3)cc2)cc1 | 2 |  | 
COc1cc(OC)c(C(=O)/C=C/c2ccc(/C=C/C(=O)c3cc(OC)c(OC)cc3OC)cc2)cc1OC | 41 |  | 
CN(C)c1ccc(/C=C/C(=O)c2ccc(C(=O)/C=C/c3ccc(N(C)C)c4ccccc34)cc2)c2ccccc12 | 17 |  | 
COc1cc(OC)cc(C(=O)/C=C/c2ccc(/C=C/C(=O)c3cc(OC)cc(OC)c3)cc2)c1 | 78 | 500 | EC50 [2]: 210 nM; inhibition (INH) [4]: Not Active; inhibition (INH) [5]: Active; IC50 [6]: 270 nM; Emax at 0.5 h [7]: 72%; inhibition (INH) [8]: Not Active; inhibition (INH) [9]: Not Active; fold induction at 0.5 h [10]: 1.8; Activity [11]: Non-toxic
O=C(/C=C/c1ccc2nccnc2c1)c1ccc(C(=O)/C=C/c2ccc3nccnc3c2)cc1 | 18 |  | 
COc1cc(OC)c(/C=C/C(=O)c2ccc(C(=O)/C=C/c3c(OC)cc(OC)cc3OC)cc2)c(OC)c1 | 92 | 400 | 
O=C(/C=C/c1cccc2ccccc12)c1ccc(C(=O)/C=C/c2cccc3ccccc23)cc1 | 13 |  | 
COc1ccc(/C=C/C(=O)c2ccc(C(=O)/C=C/c3ccc(OC)c(OC)c3)cc2)cc1OC | 63 | 2100 | 
COc1ccc2[nH]cc(CCNC(=O)c3cc(=O)c4c(OCc5ccc(Br)cc5)cccc4o3)c2c1 |  | 94 | EC50 [12]: 31 nM; inhibition (INH) [8]: Active
COc1ccc(/C=C/C(=O)c2ccc(C(=O)/C=C/c3ccc(OC)cc3)cc2)cc1 | 18 |  | 
O=C(O)c1ccc(C(=O)/C=C/c2ccc(/C=C/C(=O)c3ccc(C(=O)O)cc3)cc2)cc1 | 0 |  | 
O=C(/C=C/c1ccc(/C=C/C(=O)c2ccccc2)cc1)c1ccccc1 | 25 |  | 
O=C(/C=C/c1ccc2ccccc2c1)c1ccc(C(=O)/C=C/c2ccc3ccccc3c2)cc1 | 7 |  | 
COc1cc(C(=O)/C=C/c2ccc(/C=C/C(=O)c3cc(OC)c(OC)c(OC)c3)cc2)cc(OC)c1OC | 73 | 1100 | 
COc1ccc(OC)c(C(=O)/C=C/c2ccc(/C=C/C(=O)c3cc(OC)ccc3OC)cc2)c1 | 74 | 1300 | 
O=C1c2c(O)ccc(O)c2C(=O)c2c(NCCNCCO)ccc(NCCNCCO)c21 [MITOXANTRONE] |  |  | IC50 [13]: 10 nM; IC50 [14]: 26.6 nM
O=C(/C=C/c1ccc2c(c1)OCO2)c1ccc(C(=O)/C=C/c2ccc3c(c2)OCO3)cc1 | 11 |  | 

SMILES | inhibition at 0.5 h, 5 µM [1] [%] | EC50 [3] [nM] | further results
COc1cc(/C=C/C(=O)c2ccc(C(=O)/C=C/c3ccc(O)c(OC)c3)cc2)ccc1O | 0 |  | 
O=C(/C=C/c1ccc(/C=C/C(=O)c2cccc3ccccc23)cc1)c1cccc2ccccc12 | 23 |  | 
O=C(/C=C/c1ccccc1)c1ccc(C(=O)/C=C/c2ccccc2)cc1 | 13 |  | 
COc1ccc(/C=C/C(=O)c2ccc(C(=O)/C=C/c3ccc(OC)c(OC)c3OC)cc2)c(OC)c1OC | 86 | 1400 | 
COc1ccc(C(=O)/C=C/c2ccc(/C=C/C(=O)c3ccc(OC)cc3)cc2)cc1 | 27 |  | 
COc1cccc(C(=O)/C=C/c2ccc(/C=C/C(=O)c3cccc(OC)c3)cc2)c1 | 73 | 2300 | 
COc1cc(OC)c(C(=O)/C=C/c2ccc(/C=C/C(=O)c3c(OC)cc(OC)cc3OC)cc2)c(OC)c1 | 66 | 1800 | 
COc1cc(/C=C/C(=O)c2ccc(C(=O)/C=C/c3cc(OC)c(OC)c(OC)c3)cc2)cc(OC)c1OC | 43 |  | 
COc1cc(C(=O)/C=C/c2ccc(/C=C/C(=O)c3ccc(O)c(OC)c3)cc2)ccc1O | 28 |  | 
COc1cc(OC)c(OC)cc1/C=C/C(=O)c1ccc(C(=O)/C=C/c2cc(OC)c(OC)cc2OC)cc1 | 96 | 300 | 
O=C(/C=C/c1ccc(/C=C/C(=O)c2ccc3ccccc3c2)cc1)c1ccc2ccccc2c1 | 45 |  | 
CN(C)c1ccc(/C=C/C(=O)c2ccc(C(=O)/C=C/c3ccc(N(C)C)cc3)cc2)cc1 | 34 |  | 
COc1ccc(C(=O)/C=C/c2ccc(/C=C/C(=O)c3ccc(OC)c(OC)c3)cc2)cc1OC | 97 | 800 | 
COc1ccc(OC)c(/C=C/C(=O)c2ccc(C(=O)/C=C/c3cc(OC)ccc3OC)cc2)c1 | 96 | 700 | 
COc1ccc(C(=O)/C=C/c2ccc(/C=C/C(=O)c3ccc(OC)cc3OC)cc2)c(OC)c1 | 86 | 900 | 
O=C(/C=C/c1ccc(/C=C/C(=O)c2ccc3c(c2)OCO3)cc1)c1ccc2c(c1)OCO2 | 19 |  | 
COc1ccccc1C(=O)/C=C/c1ccc(/C=C/C(=O)c2ccccc2OC)cc1 | 95 | 1100 | 
